# Screening results as filed in PubChem BioAssay.
# Most compounds without a hit are left out; they make up all but 2.9% or so of the library.
# ZTA counter: blocks Epstein-Barr virus ZTA, an EBNA-1 counter-screen; P03206; ZTA-DNA binding, fluorescence polarization; inhibition, % at 11 µM; 320,000 tested, 0.15% active; AID 2234; in the data active = inhibition above about 33%
# Target sequence (P03206 whole entry, looked up): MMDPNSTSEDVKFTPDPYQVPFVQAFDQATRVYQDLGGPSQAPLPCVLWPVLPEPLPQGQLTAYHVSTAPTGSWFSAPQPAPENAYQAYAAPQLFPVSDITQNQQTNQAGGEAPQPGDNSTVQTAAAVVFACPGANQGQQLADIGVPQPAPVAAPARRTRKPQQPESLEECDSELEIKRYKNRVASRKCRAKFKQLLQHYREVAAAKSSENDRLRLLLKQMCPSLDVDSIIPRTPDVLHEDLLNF
# EBNA-1 inh: blocks EBNA-1 binding to DNA; EBNA-1 DNA binding, fluorescence polarization; inhibition, % at 14.8 µM; 300,000 tested, 0.34% active; in the data active = inhibition above about 28%
# Apaf-1 inh: blocks human Apaf-1 apoptosome activity | 330,000 tested, 0.71% active | reconstituted apoptosome caspase-3 activity, DEVD-Rh110 fluorescence | O14727 | inhibition, % at 20 µM; active = inhibition of at least 40% at 20 µM;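 note: plate controls were DMSO wells for no effect and DEVD-CHO caspase inhibitor wells for full effect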
#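 detection = Rh110 fluorescence intensity | test system = biochemical Apaf-1 apoptosome reconstitution | also added = cytochrome c and DEVD-Rh110 substrate | schedule = 30 min plus 50 min, RT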
# PfG6PD inh: PfG6PD (Plasmodium falciparum) enzyme inhibition; inhibition, % at 20 µM; 350,000 tested, 0.78% active; AID 504690; PfGluPho enzyme, NADPH resazurin-diaphorase fluorescence;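 active = inhibition reaching at least a set limit at 20 µM in the primary screen, cut at about 59% in these data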;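 note: 0% = DMSO wells with substrate and 100% = DMSO wells lacking glucose-6-phosphate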
# UBC13 polyUb: human UBC13 polyubiquitination inhibition; UBC13 polyubiquitin chain formation, TR-FRET; AID 485273; inhibition, % at 20 µM; 330,000 tested, 0.47% active; in the data active = inhibition above about 45%, passing the limit was not always enough; inconclusive = no clear call, values can overlap the other calls
# Target sequence (P61088 whole entry, looked up): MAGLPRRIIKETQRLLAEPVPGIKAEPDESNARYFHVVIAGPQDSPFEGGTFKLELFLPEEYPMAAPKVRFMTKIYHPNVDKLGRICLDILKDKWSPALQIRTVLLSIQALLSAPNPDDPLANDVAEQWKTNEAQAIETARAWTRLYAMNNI
# PfM18AAP inh: PfM18AAP enzyme inhibition; recombinant PfM18AAP, H-Glu-NHMec fluorogenic cleavage; AID 1822; 290,000 tested, 1.2% active; inhibition, % at 7.35 µM;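 active = inhibition above the campaign mean inhibition over all tested compounds plus 3 SD, cut at about 28% in these data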;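 note: 0% = plate median of test compound wells and 100% = 2 mM ZnCl2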
# Casp3 UBC13 ctr: caspase-3 inhibition (UBC13 counter-screen) | shares compounds with UBC13 polyUb | Recombinant caspase-3, Caspase-Glo 3/7 luminescence, 60 min | inhibition, % at 20 µM | 1,400 tested, 4% active;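 active = mean inhibition across replicates above about 26%, limit read from the data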;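 note: plate controls were DMSO with caspase-3 for no effect and DMSO wells lacking enzyme for full effect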
# Target sequence (P42574 whole entry, looked up): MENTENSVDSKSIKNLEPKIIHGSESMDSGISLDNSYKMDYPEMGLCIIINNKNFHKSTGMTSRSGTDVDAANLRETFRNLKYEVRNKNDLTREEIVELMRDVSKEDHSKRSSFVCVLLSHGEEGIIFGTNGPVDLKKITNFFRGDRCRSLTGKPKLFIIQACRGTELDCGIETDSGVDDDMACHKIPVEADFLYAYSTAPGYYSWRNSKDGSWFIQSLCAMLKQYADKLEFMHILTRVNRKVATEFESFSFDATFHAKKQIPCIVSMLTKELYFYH
# UBC13 confirm: confirmation of human UBC13 polyubiquitin inhibitors | 1,400 tested, 68% active | inhibition, % at 10 µM | shares compounds with UBC13 polyUb | UBC13 polyubiquitination, TR-FRET, biochemical; in the data active = inhibition above about 45%; inconclusive = no clear call, values can overlap the other calls
# * marks the source's active call; other numbers are inactive results; u = inconclusive; x = no result given.
SMILES,ZTA counter,EBNA-1 inh,Apaf-1 inh,PfG6PD inh,UBC13 polyUb,PfM18AAP inh,Casp3 UBC13 ctr,UBC13 confirm
Cn1cncc1C#Cc1c(-c2ccc(S(C)(=O)=O)cc2)sc2ccccc12,x,x,23.6,16.6,68.9*,x,-5.2,49.7*
N#CC1=C(N)OC2=C(C(=O)CCC2)C1c1ccc2c(c1)OCO2 (stereo unspecified),-2.0,6.1,-1.7,19.2,-8.4,14.7,x,x
Cc1ccc(-c2noc(CCC(=O)NCC3CCN(Cc4cccc(C)c4)CC3)n2)cc1,3.3,1.3,-3.9,8.2,55.6*,-3.4,-3.5,70.1*
CC1CC(C)CN(CCCNC(=O)c2cc3c(s2)-c2ccccc2OC3)C1 (stereo unspecified),5.2,6.9,12.7,12.3,45.0*,1.3,-2.2,54.7*
C#CCOCCOCCOCCNc1nc(N2CCN(C(=O)[C@H](CO)n3cc([C@@H](N)C(C)C)nn3)CC2)nc(N2CCN(C(=O)[C@H](CCCCN)n3cc([C@@H](N)[C@H](C)CC)nn3)CC2)n1,x,x,31.9,15.3,84.0*,x,-3.2,59.4*
Cn1c(=O)c2c(nc(SCC(=O)NCc3ccc4c(c3)OCO4)n2Cc2ccc(F)cc2)n(C)c1=O,1.4,-5.2,6.3,11.8,-3.2,6.3,x,x
Cc1ccc(-c2csc(N3CCN(c4cc5c(cc4Cl)nc(C)n5CCN4CCCCC4)CC3)n2)cc1,16.6,8.2,22.5,26.5,46.0*,17.1,0.2,37.5
CN(C)c1ccc(NC(=O)CN2CCC(NC(=O)C3CCCCC3)CC2)cc1,-12.3,6.1,-4.6,3.3,64.3*,3.8,-2.1,82.1*
CS(=O)(=O)c1ccc(Cl)c(NC(=O)CNC(=O)c2ccc3c(c2)OCO3)c1,x,x,-3.0,-12.4,7.0,x,x,x
CC(C)(C)c1cc(NCCCn2ccnc2)n2ncc(-c3ccc(Cl)cc3)c2n1,-4.2,-5.3,38.9,34.1,52.0*,0.2,0.3,77.3*
CN(C)C(CNC(=O)c1coc2ccccc2c1=O)c1ccccc1 (stereo unspecified),-7.5,-19.9,11.3,-4.7,56.4*,17.2,12.5,58.9*
COc1ccc(C(=O)Nc2ccccc2C(=O)N2CCOCC2)cc1,-4.8,-8.8,1.7,-13.9,-1.9,-0.4,x,x
Cc1cc(N2CCN(C)CC2)nc2ccc(NC(=S)N3CCN(c4ccc(Cl)cc4)CC3)cc12,7.0,-10.9,15.6,9.2,76.2*,-0.4,4.6,70.5*
Cc1ccc(-c2cc3c(nn2)-c2ccccc2C3=O)cc1,1.2,3.5,26.8,-2.0,-19.7,2.7,x,x
O=C(CCCn1c(=S)[nH]c2ccsc2c1=O)NCCc1ccccc1,7.0,3.1,3.1,4.3,55.6*,-7.2,-3.6,u
C#CCOCCOCCOCCNc1nc(N2CCN(C(=O)[C@H]([C@@H](C)CC)n3cc(CCC(=O)O)nn3)CC2)nc(N2CCN(C(=O)[C@H](CCCCN)n3cc(CCC(=O)O)nn3)CC2)n1,x,x,x,13.8,x,x,x,x
C[C@H](CO)N1C[C@H](C)[C@@H](CN(C)S(=O)(=O)c2ccccc2)Oc2c(NC(=O)Nc3ccc(C(F)(F)F)cc3)cccc2C1=O,x,x,13.8,36.9,51.6*,x,-2.5,36.9
O=C1c2cccc3cccc(c23)C(=O)N1Cc1cccnc1,-6.6,8.2,-9.4,-11.1,65.1*,6.6,-0.1,82.9*
CCCN1CCN(CCCNC(=O)c2cc3c(s2)-c2c(C)cccc2OC3)CC1,7.3,-1.1,18.1,18.6,48.6*,4.8,-0.9,57.0*
CN(C)CCCN(C(=O)c1ccc2c(c1)CCCC2)c1nc2ccc(Cl)cc2s1,-14.6,-9.2,15.6,18.8,65.2*,-3.6,2.3,93.2*
CN(C(=S)Nc1ccccc1)c1ccccc1,-18.4,2.3,2.1,3.7,-4.1,-2.2,x,x
Cc1ccccc1C(=O)NC(=S)NCc1ccccc1,13.0,2.6,9.0,-0.2,7.0,-0.3,x,x
CCOC(=O)c1cnc2ccc(OCC)cc2c1NCc1cccnc1,3.0,-8.4,3.8,23.9,-11.8,8.8,x,x
Cc1ccc(NC(=O)CSc2ncnc3ccccc23)cc1S(=O)(=O)N1CCOCC1,10.0,12.3,-22.9,0.3,50.7*,4.5,-0.3,34.2
COc1ccc(/C=N/Nc2cc(C)nc(-n3nc(C)cc3C)n2)cc1,4.1,-1.6,21.8,19.7,-8.3,-1.4,x,x
SMILES,ZTA counter,EBNA-1 inh,Apaf-1 inh,PfG6PD inh,UBC13 polyUb,PfM18AAP inh,Casp3 UBC13 ctr,UBC13 confirm
COc1ccc(OCC(=O)NNC(=S)NC(=O)C2CC2)cc1,x,x,13.2,-13.5,78.9*,21.5,-2.5,100.8*
O=C(N/N=C/c1ccccn1)c1cc(-c2ccccc2Cl)n[nH]1,-8.5,3.1,-2.0,10.3,46.7*,1.7,-2.4,41.5
CCc1ccc(-c2cc(C(=O)N/N=C/c3ccccn3)[nH]n2)cc1,-0.1,-0.8,11.9,-1.1,49.9*,-1.0,1.8,53.9*
O=C1c2cccc3cccc(c23)C(=O)N1Nc1ccccc1,-2.8,-10.2,6.2,11.7,52.2*,-2.6,-1.2,42.7
O=C(CCCn1c(=O)c2ccccc2n(Cc2cccc(F)c2)c1=O)NC1CCN(Cc2ccccc2)CC1,15.4,2.1,-15.7,x,100.3*,-0.4,3.9,111.7*
Nc1nc(SCC(=O)Nc2ccc([N+](=O)[O-])cc2Br)n[nH]1,11.2,6.0,5.6,-3.0,7.1,-3.0,x,x
CCn1cnc2cc(NCc3ccc(OC)cc3)ccc21,-6.6,-2.6,-9.8,10.7,-7.2,14.1,x,x
CCN(CC(=O)NCc1cccs1)C(=O)c1ccc(-c2cccc(C(F)(F)F)c2)o1,-1.4,-2.8,28.1,11.6,0.7,x,x,x
COc1cccc(OCC(O)CN2CCN(CCN3C(=O)c4cccc5cccc(c45)C3=O)CC2)c1 (stereo unspecified),-8.6,0.1,3.2,-3.3,61.2*,-14.5,-1.6,62.9*
Cc1ccc2c(c1)C(=C(C#N)C#N)C(=O)N2CCN1CCCCC1,-7.1,-2.8,-2.8,2.5,-7.8,-1.6,x,x
CC1CCc2c(sc(NS(=O)(=O)c3ccccc3)c2C(=O)OC(C)C)C1 (stereo unspecified),-15.0,7.8,16.4,-14.5,-11.7,14.8,x,x
CCOc1ccccc1NC(=O)C(OC(=O)c1ccc(O)cc1)c1ccccc1 (stereo unspecified),11.6,11.4,-27.7,-1.4,77.9*,-0.2,-1.9,89.1*
COc1ccc(OCC(O)CN2CCC(CN3C(=O)c4cccc5cccc(c45)C3=O)CC2)cc1 (stereo unspecified),-15.6,-2.4,17.3,-1.8,30.4,x,x,x
COc1ccc(CNC(=O)C2(CC3CC(c4ccccc4)=NO3)CCN(C(=O)OC(C)(C)C)CC2)cc1 (stereo unspecified),-10.7,2.0,22.3,17.1,77.0*,x,-3.7,-7.0
COc1cc(-c2nc3n(n2)C(c2ccncc2)C2=C(CCCC2=O)N3)cc(OC)c1OC (stereo unspecified),18.1,11.4,-8.4,10.8,8.7,-9.2,x,x
